Data set [1] has as its target T1, WT-Parkin (Homo sapiens, UniProt O60260).
T1 sequence (O60260 1-465): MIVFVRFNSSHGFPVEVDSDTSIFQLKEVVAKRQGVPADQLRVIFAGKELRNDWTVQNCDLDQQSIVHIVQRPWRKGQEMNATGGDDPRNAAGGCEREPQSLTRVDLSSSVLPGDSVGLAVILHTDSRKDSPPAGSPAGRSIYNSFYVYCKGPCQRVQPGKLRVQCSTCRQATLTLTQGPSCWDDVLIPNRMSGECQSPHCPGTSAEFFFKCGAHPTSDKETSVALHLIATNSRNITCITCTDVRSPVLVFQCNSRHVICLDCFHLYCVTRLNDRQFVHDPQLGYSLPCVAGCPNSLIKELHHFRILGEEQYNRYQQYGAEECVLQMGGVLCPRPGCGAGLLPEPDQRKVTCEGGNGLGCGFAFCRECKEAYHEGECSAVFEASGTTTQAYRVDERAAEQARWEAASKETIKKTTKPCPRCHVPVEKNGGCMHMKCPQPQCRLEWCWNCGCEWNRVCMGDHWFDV
Put plainly: Parkin autoubiquitination by Western blot. The data set is classed as biochemical. The conditions noted are these: 5 min reaction at 37°C. The method, boiled down:
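Untagged WT-Parkin was pre-incubated 30 min at 37°C with E1, E2 and test compound; the 2X mix held 40 nM E1, 800 nM E2 and 100 nM Parkin. Then 2X substrate mix was added (760 nM fluorescein-Ub, 50 μM ubiquitin, 10 μM pUb, 2 mM ATP) in HEPES pH 7.4 buffer with 1% DMSO, in 40 μL. Stopped after 5 min with SDS sample buffer; polyubiquitin smears were read by Western blot.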
(Immunoblotting shows a protein as a band on a membrane.)

The target of data set [2] is T2, WT-Parkin (substrate His-Miro1 186-591) (Homo sapiens, UniProt O60260).
T2 sequence (O60260 1-465): T1 sequence (O60260 1-465)
Nature of the data set: Miro1 ubiquitination assay by Western blot. Type of data set: biochemical. The conditions noted are these: His-Miro1 (186-591) substrate. In outline: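 Run as the TR-FRET reaction with untagged WT-Parkin. Test compound was pre-incubated 30 min with E1, E2, Parkin and His-Miro1 186-591 (250 nM final); the 2X mix held 40 nM E1, 800 nM E2 and 100 nM Parkin. After 20 min the reaction was stopped in SDS sample buffer, then run on 4–12% bis-tris SDS-PAGE, PVDF transfer and IR-dye secondary imaging.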

The target in data set [3] is T3, N-terminally tagged WT-Parkin (Homo sapiens, UniProt O60260).
T3 sequence (O60260 1-465): T1 sequence (O60260 1-465)
Nature of the data set: In vitro ubiquitin vinyl sulfone. Type of data set: biochemical. The conditions noted are these: 3 μM pUb, 2 h, no E1, E2 or ATP. In outline: (§1)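 Tagged Parkin (WT or W403A), 2 μM, incubated with 10 μM Ub-VS and 3 μM pUb. Test compound at 0, 0.09, 0.27, 0.8, 2.5, 7.4, 22.2, 66.7 and 200 μM. Buffer: 50 mM HEPES, 150 mM NaCl, 1 mM TCEP, pH 8.0. Final DMSO 2% (v/v).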

Data set [4] addresses T4, N-terminally tagged W403A-Parkin (Homo sapiens, UniProt O60260, W403A).
T4 sequence (O60260 1-465 W403A): T1 sequence (O60260 1-465) with W403A
Put plainly: In vitro ubiquitin vinyl sulfone. The conditions noted are these: 3 μM pUb, 1 h. Type of data set: biochemical. The method, boiled down:
as §1

Data set [5] deals with T1, WT-Parkin. Nature of the data set: Parkin catalytic poly-auto-Ub TR-FRET assay. The data set is classed as biochemical. The conditions noted are these: for activity in TR-FRET autoubiquitination assay: WT-Parkin with pUb. A general note: TR-FRET usually uses a lanthanide donor and a delayed reading to cut background.
Data set [6] deals with SH-SY5Y cells expressing the MitoQC construct. Put plainly: MitoQC mitophagy assay. Type of data set: cell-based. Particulars: 1 h pre-incubation, Antimycin + Oligomycin. The method, boiled down:
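SH-SY5Y cells carrying MitoQC were seeded at 1.6×10^4 cells/well on attachment factor and recovered 72 h. Cells were pre-treated 1 h with test compound, then given 5 μM Antimycin + 10 μM Oligomycin or DMSO for 8 h unless stated otherwise. Fixed in 2% PFA on ice 30 min, DAPI-stained, and imaged at 64x (25 fields, 4 replicate wells). mCherry puncta (mitolysosomes) were counted.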

The target of data set [7] is Human MDR1 efflux transporter (MDCK-MDR1 cells) (Homo sapiens, UniProt P08183). Nature of the data set: MDCK-MDR1 bidirectional permeability / efflux. Type of data set: in vitro ADME. The conditions noted are these: average of inward and outward permeability. The method, boiled down: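 MDCK-MDR1 cells were seeded at 0.28×10^6 cells/mL on the apical side of transwell inserts and grown 7 days, with two media changes. Monolayers were rinsed in HBSS/1% HEPES pH 7.4. 1 μM test compound was added to the donor side (A>B and B>A); receivers held buffer with 1% BSA. Plates were shaken 2 h at 37°C. Donor was sampled at 0 and 120 min, receiver at 2 h, and quenched with acetonitrile plus internal standard for LC-MS/MS. Post-assay TEER had to exceed 430 ohm∗cm2. Papp = (dQ/dt)(1/C0)(1/A); ER = Papp B>A / Papp A>B.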

Data set [8] addresses N-terminally tagged W403A-Parkin (UniProt O60260).

Numbering of substitutions follows the chain as printed. Bounds are passed on as bounds.

Broadly, the EC50 is the midpoint of the concentration-response curve. A lower EC50 goes with greater potency.

Human MDR1 efflux transporter (MDCK-MDR1 cells), sequence (P08183 whole entry): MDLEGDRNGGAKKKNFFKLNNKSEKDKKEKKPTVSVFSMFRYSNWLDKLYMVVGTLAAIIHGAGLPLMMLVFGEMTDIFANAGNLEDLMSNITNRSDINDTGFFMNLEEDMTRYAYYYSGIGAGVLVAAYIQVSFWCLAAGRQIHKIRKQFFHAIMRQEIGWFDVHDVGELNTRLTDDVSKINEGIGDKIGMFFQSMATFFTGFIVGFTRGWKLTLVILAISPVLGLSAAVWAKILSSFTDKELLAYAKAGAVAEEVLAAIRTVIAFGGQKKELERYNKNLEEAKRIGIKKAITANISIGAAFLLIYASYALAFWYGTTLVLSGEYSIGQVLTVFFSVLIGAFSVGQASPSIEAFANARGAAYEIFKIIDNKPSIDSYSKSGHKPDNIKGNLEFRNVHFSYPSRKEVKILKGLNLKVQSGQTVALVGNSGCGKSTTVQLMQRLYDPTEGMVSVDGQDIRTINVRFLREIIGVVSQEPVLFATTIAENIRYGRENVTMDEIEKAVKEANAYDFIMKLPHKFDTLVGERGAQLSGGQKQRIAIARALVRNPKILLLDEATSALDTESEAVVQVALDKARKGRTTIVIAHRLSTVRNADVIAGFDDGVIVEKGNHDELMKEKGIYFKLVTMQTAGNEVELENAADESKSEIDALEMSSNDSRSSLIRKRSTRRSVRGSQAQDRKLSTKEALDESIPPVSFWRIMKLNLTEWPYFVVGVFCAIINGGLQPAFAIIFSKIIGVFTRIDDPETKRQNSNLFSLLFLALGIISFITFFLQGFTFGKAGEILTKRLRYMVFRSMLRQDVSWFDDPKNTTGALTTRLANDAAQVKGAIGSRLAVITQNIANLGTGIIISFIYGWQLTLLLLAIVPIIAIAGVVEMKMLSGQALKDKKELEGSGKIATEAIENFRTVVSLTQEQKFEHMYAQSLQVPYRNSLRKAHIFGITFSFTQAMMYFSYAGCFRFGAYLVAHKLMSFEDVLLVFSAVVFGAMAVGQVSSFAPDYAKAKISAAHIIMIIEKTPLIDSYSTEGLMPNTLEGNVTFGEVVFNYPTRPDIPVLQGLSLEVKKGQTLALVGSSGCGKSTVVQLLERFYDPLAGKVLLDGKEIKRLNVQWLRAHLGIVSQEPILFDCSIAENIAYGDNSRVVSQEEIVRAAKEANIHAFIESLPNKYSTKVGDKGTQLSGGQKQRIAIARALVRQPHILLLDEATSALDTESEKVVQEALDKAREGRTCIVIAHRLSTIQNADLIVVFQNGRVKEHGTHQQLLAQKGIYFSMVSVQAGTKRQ

In the case of `CO[C@@H](C(=O)N1Cc2c(-c3ccc(C(=O)N4CCCc5ccccc54)cc3)cnn2C[C@H]1C(C)C)c1cnn(C)c1` (single isomer, unassigned) [BIO-2007818], the “Parkin autoubiquitination by Western blot” value on WT-Parkin [1] was “reduced ability to induce Parkin autoubiquitination”. Further, the “Miro1 ubiquitination by Western blot” value in data set [2] was “reduced ability”. Moreover, the “Ub-VS charging of WT-Parkin” value in data set [3] is “to a lesser extent”. The “Ub-VS charging of W403A-Parkin” value in data set [4] is reported as “to a lesser extent”.
For `CO[C@H](C(=O)N1Cc2c(-c3ccc(C(=O)N4CCCc5ccccc54)cn3)cnn2C[C@H]1C(C)C)c1cnn(C)c1` (single isomer, unassigned) [BIO-2007967], the EC50 at WT-Parkin [5] (EC50 (μM), WT-Parkin, 5 μM pUb, averaged technical replicates n = 2) is under 0.2 µM.
Take `CO[C@H](C(=O)N1Cc2c(-c3ccc(C(=O)N4CCCc5ccccc54)cc3)cnn2C[C@H]1C(C)C)c1ccccc1` (single isomer, unassigned) [BIO-2008550]: the “effect on mitophagy, MitoQC” value in data set [6] is recorded as “no enhanced MitoQC activity”.
With `CC(C)[C@H]1Cn2ncc(-c3ccc(C(=O)N4CCCc5ccccc54)cc3)c2CN1C(=O)Cc1ccccc1` [BIO-1966560, (S)-1-(6-isopropyl-3-(4-(1,2,3,4-tetrahydroquinoline-1-carbonyl)phenyl)-6,7-dihydropyrazolo[1,5-a]pyrazin-5(4H)-yl)-2-phenylethan-1-one], the “activity in TR-FRET autoubiquitination assay” value (shortened to “activity”) on WT-Parkin [5] was “inactive”.
Consider `CC(C)[C@@H]1Cn2ncc(-c3ccc(C(=O)N4CCCc5ccccc54)cc3)c2CN1C(=O)Cc1ccccc1` [BIO-1966561, (R)-1-(6-isopropyl-3-(4-(1,2,3,4-tetrahydroquinoline-1-carbonyl)phenyl)-6,7-dihydropyrazolo[1,5-a]pyrazin-5(4H)-yl)-2-phenylethan-1-one], for which, on WT-Parkin [5] (from TR-FRET EC50), the “potency improvement (fold) over parent analog” value was 5 fold.
As to `C[C@H](C(=O)N1Cc2c(-c3ccc(C(=O)N4CCCc5ccccc54)cc3)cnn2C[C@H]1C)c1ccccc1` [BIO-1967173, (S)-1-((R)-6-methyl-3-(4-(1,2,3,4-tetrahydroquinoline-1-carbonyl)phenyl)-6,7-dihydropyrazolo[1,5-a]pyrazin-5(4H)-yl)-2-phenylpropan-1-one], the “effect on mitophagy, MitoQC” value in data set [6] is listed as “no enhanced MitoQC activity”.
With `C[C@@H]1Cn2ncc(-c3ccc(C(=O)N4CCCc5ccccc54)cc3)c2CN1C(=O)[C@H](C)c1ccccc1` [BIO-1967174, (R)-1-((R)-6-methyl-3-(4-(1,2,3,4-tetrahydroquinoline-1-carbonyl)phenyl)-6,7-dihydropyrazolo[1,5-a]pyrazin-5(4H)-yl)-2-phenylpropan-1-one], the “activity” value at WT-Parkin [5] is listed as “weakly active”. Also, in data set [2], the “Miro1 ubiquitination by Western blot” value is “enhance the rate of monoubiquitination of Miro1 substrate to a level comparable to that of W403A-Parkin”.
Take `C[C@H](C(=O)N1Cc2c(-c3ccc(C(=O)N4CCCc5ccccc54)cc3)cnn2C[C@@H]1C)c1ccccc1` [BIO-1968010, (S)-1-((S)-6-methyl-3-(4-(1,2,3,4-tetrahydroquinoline-1-carbonyl)phenyl)-6,7-dihydropyrazolo[1,5-a]pyrazin-5(4H)-yl)-2-phenylpropan-1-one]: the “activity” value on WT-Parkin [5] was “inactive”.
In the case of `C[C@@H](C(=O)N1Cc2c(-c3ccc(C(=O)N4CCCc5ccccc54)cc3)cnn2C[C@@H]1C)c1ccccc1` [BIO-1968011, (R)-1-((S)-6-methyl-3-(4-(1,2,3,4-tetrahydroquinoline-1-carbonyl)phenyl)-6,7-dihydropyrazolo[1,5-a]pyrazin-5(4H)-yl)-2-phenylpropan-1-one], at WT-Parkin [5], the “activity” value is “inactive”.
In the case of `Cc1n[nH]c(CC(=O)N2Cc3c(-c4ccc(C(=O)N5CCCc6ccccc65)cc4)cnn3C[C@H]2C)n1` [BIO-1984542, (R)-2-(3-methyl-1H-1,2,4-triazol-5-yl)-1-(6-methyl-3-(4-(1,2,3,4-tetrahydroquinoline-1-carbonyl)phenyl)-6,7-dihydropyrazolo[1,5-a]pyrazin-5(4H)-yl)ethan-1-one], on WT-Parkin [5], the “activity” value was “inactive”. Besides, in data set [7], the “MDR1-MDCK avg (average of Papp AB/BA)” value was 4.4 ×10⁻⁶ cm/s. Moreover, at WT-Parkin [1], the “Parkin autoubiquitination by Western blot” value is “inactive”. Besides, the “Miro1 ubiquitination by Western blot” value in data set [2] is “inactive”. In data set [3], the “Ub-VS charging of WT-Parkin” value is given as “no significant activity”.
Turning to “Phospho-ubiquitin (pUb): Human Recombinant pSer65-Ubiquitin (from UniProt P0CG48 1-76) (natural protein)”, the EC50 of pUb for Ub-VS charging of W403A-Parkin (gel shift), without BIO-2007817 in data set [8] came out at 5.4 μM.

Source of the values: paper PMC8733272 (iScience, 2021).
